Data reported in ChEMBL document CHEMBL4765495, “Semisynthesis and Biological Evaluation of Platencin Thioether Derivatives: Dual FabF and FabH Inhibitors against MRSA” (ACS Med Chem Lett, 2021).
Converted amounts (≈) assume the structure as drawn. The source made the active and inactive calls. The calls are words filed in the database; no cut-off is given here. Positions of bridges follow the written chain, without caps; N, C: chain ends. Non-standard residues stand in square brackets, D forms with d. Residues, ends and D or L forms follow the SMILES beside them. *: point of attachment. X1 = CC[C@H](C)CCCCC(=O)*; Dab = NCC[C@H](N)C(=O)O

What was measured:
Escherichia coli [1] = assay: Binding affinity to His6-tagged Escherichia coli FabF C163Q mutant expressed in Escherichia coli BL21 (DE3) assessed as change in entropy measured after 200 sec by isothermal titration calorimetry
Procedure, shortened: (§1)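 Ligands were dissolved in PBS (10 mM, pH 7.4) and titrated into E. coli FabF(C163Q) in the same buffer. Protein was at 12 or 14 μM and ligand at 250 μM. Thermodynamic parameters (ΔH, ΔS, ΔG, Kd, n) were calculated from the heat of binding. Runs were done at least three times; one representative run was used.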

Staphylococcus aureus [2] = assay: Antibacterial activity against methicillin resistant Staphylococcus aureus assessed as inhibition of bacterial growth measured after 16 hrs by agar plate dilution method; format: functional
Procedure, shortened: (§2)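 Clinical MSSA and MRSA strains isolated from local hospitals; MIC determined by plate dilution; data from at least two independent experiments.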

Escherichia coli [3] = assay: Antibacterial activity against Escherichia coli harboring delta tolC mutant assessed as inhibition of bacterial growth measured after 16 hrs by agar plate dilution method; format: functional
Staphylococcus aureus [4] = assay: Inhibition of Staphylococcus aureus FabH A81V mutant assessed as bacterial growth inhibition measured after 18 hrs by resazurin dye based broth dilution assay
Procedure, shortened: (§3)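 S. aureus strains carrying point mutations in the FabH active site; MIC determined by broth dilution; data from at least two independent experiments.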

[5] = Binding affinity to His6-tagged Escherichia coli FabF C163Q mutant expressed in Escherichia coli BL21 (DE3) assessed as binding constant measured after 200 sec by isothermal titration calorimetry; procedure, shortened: as §1
Escherichia coli [6] = assay: Binding affinity to His6-tagged Escherichia coli FabF C163Q mutant expressed in Escherichia coli BL21 (DE3) assessed as stoichiometry ratio measured after 200 sec by isothermal titration calorimetry; procedure, shortened: as §1
Staphylococcus aureus [7] = assay: Antibacterial activity against methicillin resistant Staphylococcus aureus assessed as inhibition of bacterial growth measured after 18 hrs in presence of 10% human serum by resazurin dye based broth dilution assay; format: functional
Staphylococcus aureus [8] = assay: Antibacterial activity against methicillin sensitive Staphylococcus aureus assessed as inhibition of bacterial growth measured after 16 hrs by agar plate dilution method; format: functional; procedure, shortened: as §2
Staphylococcus aureus [9] = assay: Inhibition of Staphylococcus aureus FabH A81V/A111T mutant assessed as bacterial growth inhibition measured after 18 hrs by resazurin dye based broth dilution assay; procedure, shortened: as §3
Enterococcus faecalis = assay: Antibacterial activity against Enterococcus faecalis ATCC 29212 assessed as inhibition of bacterial growth measured after 16 hrs by agar plate dilution method; format: functional
Staphylococcus aureus [10] = assay: Antibacterial activity against Staphylococcus aureus ATCC 29213 assessed as inhibition of bacterial growth measured after 16 hrs by agar plate dilution method; format: functional
Procedure, shortened: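 MIC determined by plate dilution against the reference strain; values from at least two independent experiments.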

Escherichia coli [11] = assay: Binding affinity to His6-tagged Escherichia coli FabF C163Q mutant expressed in Escherichia coli BL21 (DE3) assessed as change in enthalpy measured after 200 sec by isothermal titration calorimetry; procedure, shortened: as §1
Escherichia coli [12] = assay: Binding affinity to His6-tagged Escherichia coli FabF C163Q mutant expressed in Escherichia coli BL21 (DE3) assessed Gibbs free energy change measured after 200 sec by isothermal titration calorimetry; procedure, shortened: as §1
Escherichia coli [13] = assay: Binding affinity to His6-tagged Escherichia coli FabH expressed in Escherichia coli BL21 (DE3) assessed as decrease in melting temperature at 10 uM by SYPRO orange based differential scanning fluorimetry
Procedure, shortened: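 Purified E. coli FabH melting curves were recorded with and without ligand by thermal-shift fluorometry in 1.0 M Tris-HCl, pH 6.8, a buffer chosen from seven screened. ΔTm was taken from the Tm shift; n = 4.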

[14] = biological target: T1, 3-oxoacyl-[acyl-carrier-protein] synthase 2 (Staphylococcus aureus) (UniProt Q5TKS0); assay: Binding affinity to His6-tagged Staphylococcus aureus FabF expressed in Escherichia coli BL21 (DE3) assessed as decrease in melting temperature at 10 uM by SYPRO orange based differential scanning fluorimetry
T1 sequence (whole entry): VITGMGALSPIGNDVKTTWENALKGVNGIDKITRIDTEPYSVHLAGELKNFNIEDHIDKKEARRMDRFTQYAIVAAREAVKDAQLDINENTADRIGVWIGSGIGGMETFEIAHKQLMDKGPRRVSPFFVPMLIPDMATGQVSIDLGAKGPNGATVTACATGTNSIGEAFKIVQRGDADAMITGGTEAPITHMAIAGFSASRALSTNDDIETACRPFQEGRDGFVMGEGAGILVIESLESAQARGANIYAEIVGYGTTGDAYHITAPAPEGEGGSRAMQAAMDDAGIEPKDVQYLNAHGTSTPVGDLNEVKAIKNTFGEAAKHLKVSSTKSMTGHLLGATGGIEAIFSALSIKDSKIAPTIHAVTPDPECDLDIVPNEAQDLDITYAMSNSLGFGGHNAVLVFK
Procedure, shortened: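 S. aureus FabF melting curves were measured by DSF in 20 mM HEPES, 180 mM NaCl, pH 7.5, a buffer selected by screening seven buffers. ΔTm was derived from the melting-temperature shift caused by ligand; n = 4.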

Staphylococcus aureus [15] = assay: Antibacterial activity against methicillin resistant Staphylococcus aureus infected in C57BL/6J mouse model of peritonitis assessed as mouse survival at 10 mg/kg, ip administered at 1 and 5 hrs post infection; format: functional, organism-based
Procedure, shortened: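 Female C57BL/6J mice infected intraperitoneally with 1.5–2.0 × 10^7 CFU MRSA in 5% w/v hog gastric mucin; n = 5 per group; intraperitoneal treatment at 10 mg/kg at 1 and 5 h post-infection; vancomycin 10 mg/kg as control; survival and kidney bacterial load recorded.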

Staphylococcus aureus [16] = assay: Antibacterial activity against methicillin resistant Staphylococcus aureus infected in C57BL/6J mouse model of peritonitis assessed as mouse survival when infected with 2.5x10^7 CFU bacteria at 10 mg/kg, ip administered at 1 and 5 hrs post infection; format: functional, organism-based
Procedure, shortened: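 Female C57BL/6J mice given a higher intraperitoneal MRSA inoculum of 2.5 × 10^7 CFU; intraperitoneal treatment at 1 and 5 h post-infection; survival recorded.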

Compound | MIC (Staphylococcus aureus [2]) [µg/mL] | MIC (Escherichia coli [3]) [µg/mL] | MIC (Staphylococcus aureus [4]) [µg/mL] | MIC (Staphylococcus aureus [8]) [µg/mL] | MIC (Staphylococcus aureus [9]) [µg/mL] | MIC (Staphylococcus aureus [10]) [µg/mL] | Activity (Escherichia coli [13]) | Activity [14] | also measured
C[C@]12C[C@@]34C=CC(=O)[C@@](C)(CCC(=O)Nc5c(O)ccc(C(=O)O)c5O)[C@@H]3[C@H](C[C@@H]1C4)O2 | 1 (≈ 2.27 µM) | 32 (≈ 72.5 µM) | > 32 | 0.5 (≈ 1.13 µM) | > 32 | 1 (≈ 2.27 µM) | – | – | -TdeltaS (Escherichia coli [1]): -7.95 kcal/mol; Kd [5]: 17.3 nM; Ratio (Escherichia coli [6]): 1.16; MIC (Staphylococcus aureus [7]): 2 µg/mL; MIC (Enterococcus faecalis): 2 µg/mL (≈ 4.53 µM); deltaH (Escherichia coli [11]): -2.06 kcal/mol; deltaG (Escherichia coli [12]): -10 kcal/mol
C=C1C[C@]23C=C(SC4CCCCC4)C(=O)[C@@](C)(CCC(=O)Nc4c(O)ccc(C(=O)O)c4O)[C@@H]2C[C@H]1CC3 | 2 (≈ 3.71 µM) | – | – | 2 (≈ 3.71 µM) | – | 2 (≈ 3.71 µM) | Active | Active | Activity (Staphylococcus aureus [15]): inactive
CC1(C)S[C@@H]2[C@H](NC(=O)[C@H](N)c3ccccc3)C(=O)N2[C@H]1C(=O)O | – | – | 16 (≈ 45.8 µM) | – | 32 (≈ 91.6 µM) | – | – | – | –
CC[C@H](C)CCCCC(=O)N[C@@H](CCN)C(=O)N[C@H](C(=O)N[C@@H](CCN)C(=O)N[C@H]1CCNC(=O)[C@H]([C@@H](C)O)NC(=O)[C@H](CCN)NC(=O)[C@H](CCN)NC(=O)[C@H](CC(C)C)NC(=O)[C@@H](Cc2ccccc2)NC(=O)[C@H](CCN)NC1=O)[C@@H](C)O (X1-[Dab]T[Dab][Dab][Dab][dF]L[Dab][Dab]T; lactam 4-C) | – | 4 (≈ 3.32 µM) | – | – | – | – | – | – | –
C=C1C[C@]23C=C(Sc4ccoc4C)C(=O)[C@@](C)(CCC(=O)Nc4c(O)ccc(C(=O)O)c4O)[C@@H]2CC1CC3 (single isomer, unassigned) | 1 (≈ 1.86 µM) | > 32 | 8 (≈ 14.9 µM) | 1 (≈ 1.86 µM) | 8 (≈ 14.9 µM) | 2 (≈ 3.72 µM) | Active | Active | MIC (Staphylococcus aureus [7]): 16 µg/mL; MIC (Enterococcus faecalis): 2 µg/mL (≈ 3.72 µM); Activity (Staphylococcus aureus [16]): inactive
C=C1C[C@]23C=C(SCCC)C(=O)[C@@](C)(CCC(=O)Nc4c(O)ccc(C(=O)O)c4O)[C@@H]2CC1CC3 (single isomer, unassigned) | 4 (≈ 8.01 µM) | – | – | 4 (≈ 8.01 µM) | – | 8 (≈ 16 µM) | Active | Active | –
C=C1C[C@]23C=C(Sc4ccccn4)C(=O)[C@@](C)(CCC(=O)Nc4c(O)ccc(C(=O)O)c4O)[C@@H]2CC1CC3 (single isomer, unassigned) | 2 (≈ 3.74 µM) | – | – | 2 (≈ 3.74 µM) | – | 4 (≈ 7.48 µM) | Active | Active | –
C=C1C[C@]23C=C(Sc4ccc(I)cc4)C(=O)[C@@](C)(CCC(=O)Nc4c(O)ccc(C(=O)O)c4O)[C@@H]2CC1CC3 (single isomer, unassigned) | 4 (≈ 6.06 µM) | – | – | 4 (≈ 6.06 µM) | – | 8 (≈ 12.1 µM) | Active | Active | –
C=C1C[C@]23C=C(SC(C)(C)C)C(=O)[C@@](C)(CCC(=O)Nc4c(O)ccc(C(=O)O)c4O)[C@@H]2CC1CC3 (single isomer, unassigned) | 8 (≈ 15.6 µM) | – | – | 8 (≈ 15.6 µM) | – | 16 (≈ 31.1 µM) | Active | Active | –
